Measured values: ChEMBL document CHEMBL3621047, “Quaternary Indolizidine and Indolizidone Iminosugars as Potential Immunostimulating and Glycosidase Inhibitory Agents: Synthesis, Conformational Analysis, Biological Activity, and Molecular Docking Study” (J Med Chem, 2015)
Active and inactive are the calls of the source. No cut-off for these calls is given here.

Experiments:
[1] = Inhibition of bovine liver beta-glucosidase using 10 mM p-nitrophenyl-[…]-D-glucopyranoside as substrate; design: species or system Bos taurus
[2] = Inhibition of aspergillus niger alpha-galactosidase using 10 mM p-nitrophenyl-alpha-D-galactopyranoside as substrate
Summary of the method: (§1)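 Enzyme (0.1 U/cm3; A. niger α-galactosidase or bovine liver β-galactosidase) was preincubated with inhibitor for 1 h at 37 °C. Substrate was 10 mM p-nitrophenyl α- or β-D-galactopyranoside in 200 mM sodium acetate, reacted 10 min at 37 °C. The reaction was stopped with 200 mM borate pH 9.8 and released p-nitrophenol read at 420 nm. Ki came from Lineweaver–Burk plots; values are the average of five assays.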

[3] = molecular target: T1, Beta-galactosidase (Bos taurus, UniProt Q58D55); experiment: Inhibition of bovine liver beta-galactosidase using 10 mM p-nitrophenyl-beta-D-galactopyranoside as substrate; summary of the method: as §1
T1 sequence (Q58D55 whole entry): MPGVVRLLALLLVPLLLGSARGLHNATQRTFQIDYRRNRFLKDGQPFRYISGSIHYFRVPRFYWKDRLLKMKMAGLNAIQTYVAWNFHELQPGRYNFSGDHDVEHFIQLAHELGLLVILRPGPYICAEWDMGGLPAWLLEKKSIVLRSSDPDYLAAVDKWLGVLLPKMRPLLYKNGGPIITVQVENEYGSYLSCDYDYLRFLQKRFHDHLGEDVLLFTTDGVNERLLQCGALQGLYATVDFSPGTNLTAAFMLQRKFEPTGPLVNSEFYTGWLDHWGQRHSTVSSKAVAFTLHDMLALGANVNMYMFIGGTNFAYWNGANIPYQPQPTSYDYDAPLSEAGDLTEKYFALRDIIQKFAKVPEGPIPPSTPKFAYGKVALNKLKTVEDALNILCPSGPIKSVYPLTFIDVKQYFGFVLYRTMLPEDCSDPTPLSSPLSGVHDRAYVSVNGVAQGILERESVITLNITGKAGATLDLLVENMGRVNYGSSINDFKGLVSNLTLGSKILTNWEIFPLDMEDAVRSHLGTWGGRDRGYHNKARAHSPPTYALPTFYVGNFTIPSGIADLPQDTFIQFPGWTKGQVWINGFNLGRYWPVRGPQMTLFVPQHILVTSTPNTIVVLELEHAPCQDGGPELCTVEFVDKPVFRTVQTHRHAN

[4] = molecular target: T2, Alpha-mannosidase (Canavalia ensiformis, UniProt C0HJB3); experiment: Inhibition of jack bean alpha-mannosidase using 10 mM p-nitrophenyl-alpha-D-mannopyranoside as substrate
T2 sequence (C0HJB3 whole entry): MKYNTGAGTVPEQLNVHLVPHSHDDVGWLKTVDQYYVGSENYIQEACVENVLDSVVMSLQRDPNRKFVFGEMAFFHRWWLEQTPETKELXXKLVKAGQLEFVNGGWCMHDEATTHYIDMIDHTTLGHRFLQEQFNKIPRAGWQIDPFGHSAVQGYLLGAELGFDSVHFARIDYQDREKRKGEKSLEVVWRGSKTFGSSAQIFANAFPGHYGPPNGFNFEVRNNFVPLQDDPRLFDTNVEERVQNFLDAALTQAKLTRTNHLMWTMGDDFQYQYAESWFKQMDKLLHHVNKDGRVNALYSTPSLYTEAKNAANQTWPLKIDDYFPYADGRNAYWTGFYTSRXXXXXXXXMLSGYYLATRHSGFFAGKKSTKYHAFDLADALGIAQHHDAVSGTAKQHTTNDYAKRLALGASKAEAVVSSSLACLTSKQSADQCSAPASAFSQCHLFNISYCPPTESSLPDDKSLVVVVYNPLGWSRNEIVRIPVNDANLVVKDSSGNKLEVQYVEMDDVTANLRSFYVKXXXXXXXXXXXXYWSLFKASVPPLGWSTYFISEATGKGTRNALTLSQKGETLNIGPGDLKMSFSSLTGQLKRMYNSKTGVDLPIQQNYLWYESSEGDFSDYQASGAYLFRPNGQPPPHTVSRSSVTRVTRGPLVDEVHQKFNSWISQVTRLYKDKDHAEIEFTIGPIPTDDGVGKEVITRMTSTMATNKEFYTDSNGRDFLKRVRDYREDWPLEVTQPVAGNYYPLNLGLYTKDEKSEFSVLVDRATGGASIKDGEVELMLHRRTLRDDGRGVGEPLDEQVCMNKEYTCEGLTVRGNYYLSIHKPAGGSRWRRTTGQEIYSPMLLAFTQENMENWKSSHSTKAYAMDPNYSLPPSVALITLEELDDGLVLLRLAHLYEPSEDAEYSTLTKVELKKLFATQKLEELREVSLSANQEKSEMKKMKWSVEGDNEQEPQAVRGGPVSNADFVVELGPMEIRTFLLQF
Summary of the method: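 Jack bean α-mannosidase (0.1 U cm−3) was preincubated with compound 1 h at 37 °C. Reaction used 10 mM p-nitrophenyl-α-D-mannopyranoside in 100 mM citrate pH 4.5, 10 min at 37 °C, stopped with 200 mM borate pH 9.8. Read at 420 nm. IC50 and Ki were determined, Ki from Lineweaver–Burk double-reciprocal plots. Mean of five assays.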

[5] = system: Oryza sativa; experiment: Inhibition of rice alpha-glucosidase at 1 mM using 10 mM p-nitrophenyl-alpha-D-glucopyranoside as substrate
Summary of the method: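 Rice α-glucosidase (0.1 U cm−3) was preincubated with compound 1 h at 37 °C. Reaction used 10 mM p-nitrophenyl-α-D-glucopyranoside in 100 mM phosphate pH 6.8, 10 min at 37 °C, stopped with 0.1 M Na2CO3. p-Nitrophenol was read at 420 nm. NI means no 50% inhibition at 1 mM. Ki came from Lineweaver–Burk plots. Average of five assays.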

[6] = system: Splenocyte; experiment: Immunostimulating activity in Swiss albino mouse Splenocytes assessed as increase in ConA-induced cell proliferation upto 2.5 uM after 72 hrs by MTT assay; assay type: functional, cell-based
Summary of the method: (§2)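 Swiss albino mouse splenocytes (2 × 10^6 cells/well) were treated with Con A alone or with test samples at final 0.5, 1, 2.5 and 5 μM. Con A is given as final 10 μg/mL in methods and 10 μM in text. Cells were held 72 h at 37 °C, 5% CO2, in RPMI with 10% FCS, then read by MTT. Values are % of Con A-treated cells (100%), mean ± SEM, n = 5.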

[7] = Cytotoxicity against Swiss albino mouse Splenocytes assessed as cell proliferation at 0.5 to 5 uM after 72 hrs by MTT assay; assay type: cell-based; conditions: splenocyte; summary of the method: as §2
[8] = system: Splenocyte; experiment: Immunostimulating activity in Swiss albino mouse Splenocytes assessed as decrease in ConA-induced IL-4 secretion at 2.5 uM by ELISA; assay type: functional
Summary of the method: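 Supernatants came from Con A-stimulated splenocytes (2 × 10^6 cells/well) with compound at 2.5 or 5 μM. They were spun 2000g for 5 min and stored at −70 °C. IL-4 was measured by ELISA: sample 2 h at 37 °C, then peroxidase conjugate 1 h, substrate developed in the dark. Absorbance was read at 550 nm with 450 nm correction and quantified from an IL-4 standard curve. n = 5.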

[9] = system: Splenocyte; experiment: Immunostimulating activity in Swiss albino mouse Splenocytes assessed as increase in IL-6 secretion at 2.5 uM by ELISA in presence of 10 uM ConA relative to control; assay type: functional
Summary of the method: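 Splenocytes (2 × 10^6 cells/well) were stimulated with 10 μM Con A plus compound (2.5 or 5 μM). Supernatant IL-6 was measured by sandwich ELISA: sample 2 h at 37 °C, biotinylated antibody 1 h, streptavidin–HRP, then substrate in the dark. Absorbance was read at 550 nm with 450 nm correction against an IL-6 standard curve. Mean ± SEM, n = 5.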

[10] = system: Splenocyte; experiment: Immunostimulating activity in Swiss albino mouse Splenocytes assessed as increase in ConA-induced IFN-gamma secretion at 2.5 uM by ELISA; assay type: functional, cell-based
Summary of the method: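 IFN-γ was measured by ELISA in supernatants of splenocytes (2 × 10^6 cells/well). Cells were unstimulated, stimulated with Con A (10 μM), or given Con A plus compound (2.5 or 5 μM) for 24 h. Mean ± SEM, n = 5.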

[11] = system: Splenocyte; experiment: Immunostimulating activity in Swiss albino mouse Splenocytes assessed as ConA-induced cell proliferation > 5 uM after 72 hrs by MTT assay; assay type: functional, cell-based
[12] = molecular target: T3, Alpha-mannosidase (Canavalia ensiformis) (UniProt C0HJB3); experiment: Inhibition of jack bean alpha-mannosidase at 1 mM using 10 mM p-nitrophenyl-alpha-D-mannopyranoside as substrate
T3 sequence (whole entry): T2 sequence (C0HJB3 whole entry)
Summary of the method: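 Jack bean α-mannosidase (0.1 U/cm3) was preincubated with inhibitor for 1 h at 37 °C. Substrate was 10 mM p-nitrophenyl α-D-mannopyranoside in 100 mM citrate pH 4.5, reacted 10 min at 37 °C. The reaction was stopped with 200 mM borate pH 9.8 and absorbance read at 420 nm. Ki came from Lineweaver–Burk plots; average of five assays. NI means under 50% inhibition at 1 mM.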

[13] = system: Splenocyte; experiment: Immunostimulating activity in Swiss albino mouse Splenocytes assessed as increase in ConA-induced cell proliferation upto 5 uM after 72 hrs by MTT assay; assay type: functional, cell-based
Summary of the method: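 Splenocytes (2 × 10^6/well) from Swiss albino mice were treated with Con A (methods give final 10 μg/mL; results give 10 μM), alone or with compound at final 0.5, 1, 2.5 and 5 μM. Incubation was 72 h at 37 °C, 5% CO2, in RPMI with 10% FCS. Readout by MTT, expressed as % of Con A-treated cells (100%); mean ± SEM, n = 5.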

[14] = system: Splenocyte; experiment: Immunostimulating activity in Swiss albino mouse Splenocytes assessed as decrease in ConA-induced IL-4 secretion at 5 uM by ELISA; assay type: functional
[15] = system: Splenocyte; experiment: Immunostimulating activity in Swiss albino mouse Splenocytes assessed as increase in IL-6 secretion at 5 uM by ELISA in presence of 10 uM ConA relative to control; assay type: functional
Summary of the method: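 Supernatants came from splenocytes (2 × 10^6/well) treated with Con A 10 μM plus compound at 5 μM. IL-6 was measured by ELISA: samples 2 h at 37 °C, biotinylated antibody 1 h, then streptavidin–HRP and substrate developed in the dark. Read at 550 nm with 450 nm correction and quantified from an IL-6 standard curve; mean ± SEM, n = 5.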

[16] = system: Splenocyte; experiment: Immunostimulating activity in Swiss albino mouse Splenocytes assessed as increase in ConA-induced IFN-gamma secretion at 5 uM by ELISA; assay type: functional, cell-based
Summary of the method: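 Splenocyte supernatants (2 × 10^6 cells/well) were collected after 24 h stimulation with Con A 10 μM alone or with compound at 5 μM. Unstimulated cells served as control. IFN-γ was quantified by sandwich ELISA; mean ± SEM, n = 5.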

[17] = Inhibition of rice alpha-glucosidase using 10 mM p-nitrophenyl-alpha-D-glucopyranoside as substrate; design: species or system Oryza sativa
Summary of the method: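 Rice α-glucosidase (0.1 U cm−3) was preincubated with compound 1 h at 37 °C. Reaction used 10 mM p-nitrophenyl-α-D-glucopyranoside in 100 mM phosphate pH 6.8, 10 min at 37 °C, stopped with 0.1 M Na2CO3. p-Nitrophenol was read at 420 nm. Ki came from Lineweaver–Burk plots. Average of five assays.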

[18] = system: Aspergillus niger; experiment: Inhibition of aspergillus niger alpha-galactosidase at 1 mM using 10 mM p-nitrophenyl-alpha-D-galactopyranoside as substrate
Summary of the method: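 Galactosidase (0.1 U cm−3) was preincubated with compound 1 h at 37 °C. Reaction used 10 mM p-nitrophenyl-α- or β-D-galactopyranoside in 200 mM sodium acetate, 10 min at 37 °C, stopped with 200 mM borate pH 9.8. Read at 420 nm. NI means no 50% inhibition at 1 mM. Five assays averaged.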

Compound | IC50 [4] | Ki [4] | IC50 [1] | Ki [1] | IC50 [2] | Ki [2] | IC50 [3] | Ki [3] | inhibition [5] | Activity [6] | Activity [7] | inhibition at 2.5 µM [8] | fold change (FC) [9] | Activity [10] | Activity [11] | inhibition [12] | Activity [13] | inhibition at 5 µM [14] | fold change (FC) [15] | Activity [16] | also measured
OC[C@]12CCCN1C[C@H](O)[C@@H](O)[C@@H]2O |  |  | 116 µM | 95 µM | 0.13 µM | 0.09 µM | 3.6 µM | 1.5 µM | < 50% |  | Non-toxic |  |  |  | inactive | < 50% | Active | 31% | 4.1 | Active | 
OC[C@@]12CCCN1C[C@H](O)[C@@H](O)[C@@H]2O |  |  | 202 µM | 102 µM | 0.24 µM | 0.54 µM | 2.3 µM | 1 µM | < 50% |  | Non-toxic |  |  |  | inactive | < 50% | Active | 34% | 4.4 | Active | 
OC[C@@]12CCCN1C[C@@H](O)[C@@H](O)[C@@H]2O |  |  | 156 µM | 86 µM | 0.63 µM | 0.44 µM | 1.2 µM | 0.5 µM | < 50% |  | Non-toxic |  |  |  | inactive | < 50% | Active | 31% | 3.7 | Active | 
OCCN1C[C@H](O)[C@@H](O)[C@H](O)[C@H]1CO [MIGLITOL] |  |  | 342 µM | 32 µM |  |  | 200 µM | 100 µM |  |  |  |  |  |  |  | < 50% |  |  |  |  | IC50 [17]: 0.1 µM; Ki [17]: 0.06 µM; inhibition [18]: < 50%

Second part, led by results:

IC50 [4] | Ki [4] | Compound | IC50 [1] | Ki [1] | IC50 [2] | Ki [2] | IC50 [3] | Ki [3] | inhibition [5] | Activity [6] | Activity [7] | inhibition at 2.5 µM [8] | fold change (FC) [9] | Activity [10] | Activity [11] | inhibition [12] | Activity [13] | inhibition at 5 µM [14] | fold change (FC) [15] | Activity [16] | also measured
0.075 µM | 0.043 µM | O=C1CC[C@@]2(CO)[C@@H](O)[C@H](O)[C@@H](O)CN12 | 39 µM | 19 µM | 130 µM | 14 µM | 5.6 µM | 2.4 µM | < 50% | Active | Non-toxic | 47% | 9 | Active | inactive |  |  |  |  |  | 
1.3 µM | 0.9 µM | O=C1CC[C@@]2(CO)[C@@H](O)[C@H](O)[C@H](O)CN12 | 46 µM | 24 µM | 630 µM | 68 µM | 7.2 µM | 3.1 µM | < 50% | Active | Non-toxic | 34% | 8.2 | Active | inactive |  |  |  |  |  | 
